{
  "source": "paper PMC9893515",
  "about": "(Bioorganic chemistry, 2021)",
  "data": [
    {"molecular_target": "T1, recombinant human TDP2 (Homo sapiens, UniProt O95551)", "T1 sequence (O95551 1-362)": "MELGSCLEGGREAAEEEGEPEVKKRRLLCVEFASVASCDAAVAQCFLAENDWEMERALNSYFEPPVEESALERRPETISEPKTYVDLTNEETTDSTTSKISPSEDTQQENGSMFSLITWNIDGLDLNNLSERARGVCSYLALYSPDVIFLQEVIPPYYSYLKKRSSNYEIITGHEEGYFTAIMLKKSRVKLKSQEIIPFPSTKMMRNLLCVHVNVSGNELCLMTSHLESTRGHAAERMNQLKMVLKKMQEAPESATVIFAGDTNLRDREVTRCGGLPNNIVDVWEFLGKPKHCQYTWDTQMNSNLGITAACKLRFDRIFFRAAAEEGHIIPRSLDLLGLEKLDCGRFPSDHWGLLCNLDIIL", "experiment": "Recombinant TDP2 assay", "type": "biochemical", "outline": "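Human recombinant TDP2 (25 pM) with 1 nM 18-mer 5'-phosphotyrosyl ssDNA, 3'-α32P-cordycepin-labelled. Reaction ran 15 min at room temperature in Tris-HCl pH 7.5, KCl, MgCl2, EDTA, DTT, BSA and Tween 20. Stopped with formamide loading buffer, then 16% denaturing PAGE and phosphorimaging densitometry of product. […] IC50 is 50% enzyme inhibition.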", "units": {"IC50": "µM"}, "values": [
      {"smiles": "CCOC(=O)c1c(C)oc2c1C(=O)c1ccccc1C2=O", "note": "[Compound 11, Ethyl 2-methyl-4,9-dioxo-4,9-dihydronaphtho[2,3-b]furan-3-carboxylate]", "IC50": "> 111"},
      {"smiles": "CCOC(=O)c1c(C)oc2c1C(=O)c1cnccc1C2=O", "note": "[Compound 12, Ethyl 2-methyl-4,9-dioxo-4,9-dihydrofuro[2,3-g]isoquinoline-3-carboxylate]", "IC50": "32 ± 3.2"},
      {"smiles": "CCOC(=O)c1c(C)oc2c1C(=O)c1ccncc1C2=O", "note": "[Compound 13, Ethyl 2-methyl-4,9-dioxo-4,9-dihydrofuro[3,2-g]isoquinoline-3-carboxylate]", "IC50": "> 111"},
      {"smiles": "CCOC(=O)c1c(C)oc2c1C(=O)c1nccnc1C2=O", "note": "[Compound 14, Ethyl 7-methyl-5,9-dioxo-5,9-dihydrofuro[2,3-g]quinoxaline-8-carboxylate]", "IC50": "61 ± 43"},
      {"smiles": "CCOC(=O)c1c(C)oc2c1C(=O)c1nc3ccccc3cc1C2=O", "note": "[Compound 16, Ethyl 2-methyl-4,11-dioxo-4,11-dihydrofuro[2,3-b]acridine-3-carboxylate]", "IC50": "> 111"},
      {"smiles": "CCOC(=O)c1c(C)oc2c1C(=O)c1nc(Cl)ccc1C2=O", "note": "[Compound 19, Ethyl-6-chloro-2-methyl-4,9-dioxo-4,9-dihydrofuro[2,3-g]quinoline-3-carboxylate]", "IC50": "94 ± 29"},
      {"smiles": "CCOC(=O)c1c(C)oc2c1C(=O)c1ccc(Cl)nc1C2=O", "note": "[Compound 20, Ethyl-7-chloro-2-methyl-4,9-dioxo-4,9-dihydrofuro[3,2-g]quinoline-3-carboxylate]", "IC50": "> 111"},
      {"smiles": "CCOC(=O)c1c(C)oc2c1C(=O)c1nc(C)ccc1C2=O", "note": "[Compound 21, Ethyl-2,6-dimethyl-4,9-dioxo-4,9-dihydrofuro[2,3-g]quinoline-3-carboxylate]", "IC50": "21 ± 5.5"},
      {"smiles": "CCOC(=O)c1c(C)oc2c1C(=O)c1ccc(C)nc1C2=O", "note": "[Compound 22, Ethyl-2,7-dimethyl-4,9-dioxo-4,9-dihydrofuro[3,2-g]quinoline-3-Carboxylate]", "IC50": "> 111"},
      {"smiles": "CCOC(=O)c1c(C)oc2c1C(=O)c1nc(N(C)C)ccc1C2=O", "note": "[Compound 23, Ethyl-6-(dimethylamino)-2-methyl-4,9-dioxo-4,9-dihydrofuro[2,3-g]quinoline-3-carboxylate]", "IC50": "37 ± 7"},
      {"smiles": "CCOC(=O)c1c(C)oc2c1C(=O)c1nc(N3CCCCC3)ccc1C2=O", "note": "[Compound 24, Ethyl-2-methyl-4,9-dioxo-6-(piperidin-1-yl)-4,9-dihydrofuro[2,3-g]quinoline-3-carboxylate]", "IC50": "44 ± 2"},
      {"smiles": "CCOC(=O)c1c(C)oc2c1C(=O)c1nc(N3CCN(C)CC3)ccc1C2=O", "note": "[Compound 25, Ethyl-2-methyl-6-(4-methylpiperazin-1-yl)-4,9-dioxo-4,9-dihydrofuro[2,3-g]quinoline-3-carboxylate]", "IC50": "> 111"},
      {"smiles": "C#CCN(C)c1ccc2c(n1)C(=O)c1c(oc(C)c1C(=O)OCC)C2=O", "note": "[Compound 26, Ethyl-2-methyl-6-(methyl(prop-2-yn-1-yl)amino)-4,9-dioxo-4,9-dihydrofuro[2,3-g]quinoline-3-carboxylate]", "IC50": "> 111"},
      {"smiles": "CCOC(=O)c1c(C)oc2c1C(=O)c1nc(-c3ccc(OC)cc3)ccc1C2=O", "note": "[Compound 27, Ethyl6-(4-methoxyphenyl)-2-methyl-4,9-dioxo-4,9-dihydrofuro[2,3-g]quinoline-3-carboxylate]", "IC50": "> 111"},
      {"smiles": "CCOC(=O)c1c(C)oc2c1C(=O)c1nc(-c3ccco3)ccc1C2=O", "note": "[Compound 28, Ethyl-6-(furan-2-yl)-2-methyl-4,9-dioxo-4,9-dihydrofuro[2,3-g]quinoline-3-carboxylate]", "IC50": "> 111"},
      {"smiles": "CCOC(=O)c1c(C)oc2c1C(=O)c1ccc(N(C)C)nc1C2=O", "note": "[Compound 30, Ethyl-7-(dimethylamino)-2-methyl-4,9-dioxo-4,9-dihydrofuro[3,2-g]quinoline-3-carboxylate]", "IC50": "> 111"},
      {"smiles": "CCOC(=O)c1c(C)oc2c1C(=O)c1ccc(N3CCCCC3)nc1C2=O", "note": "[Compound 31, Ethyl-2-methyl-4,9-dioxo-7-(piperidin-1-yl)-4,9-dihydrofuro[3,2-g]quinoline-3-carboxylate]", "IC50": "> 111"},
      {"smiles": "CCOC(=O)c1c(C)oc2c1C(=O)c1ncc(C)cc1C2=O", "note": "[Compound 33, Ethyl-2,7-dimethyl-4,9-dioxo-4,9-dihydrofuro[2,3-g]quinoline-3-carboxylate]", "IC50": "> 111"},
      {"smiles": "CCOC(=O)c1c(C)oc2c1C(=O)c1nccc(-c3ccccc3[N+](=O)[O-])c1C2=O", "note": "[Compound 34, Ethyl-2-methyl-8-(2-nitrophenyl)-4,9-dioxo-4,9-dihydrofuro[2,3-g]quinoline-3-carboxylate]", "IC50": "> 111"},
      {"smiles": "CCOC(=O)c1ccnc2c1C(=O)c1oc(C)c(C(=O)OCC)c1C2=O", "note": "[Compound 35, Diethyl-2-methyl-4,9-dioxo-4,9-dihydrofuro[2,3-g]quinoline-3,8-dicarboxylate]", "IC50": "69 ± 3.1"},
      {"smiles": "CCOC(=O)c1c(C)oc2c1C(=O)c1nccc(CC)c1C2=O", "note": "[Compound 36, Ethyl-8-ethyl-2-methyl-4,9-dioxo-4,9-dihydrofuro[2,3-g]quinoline-3-carboxylate]", "IC50": "28 ± 1.3"},
      {"smiles": "CCOC(=O)c1c(C(C)C)oc2c1C(=O)c1ncccc1C2=O", "note": "[Compound 39, Ethyl 2-isopropyl-4,9-dioxo-4,9-dihydrofuro[2,3-g]quinoline-3-carboxylate]", "IC50": "25 ± 7.7"},
      {"smiles": "CCOC(=O)c1c(C(C)C)oc2c1C(=O)c1cccnc1C2=O", "note": "[Compound 40, Ethyl 2-isopropyl-4,9-dioxo-4,9-dihydrofuro[3,2-g]quinoline-3-carboxylate]", "IC50": "> 111"},
      {"smiles": "CCOC(=O)c1c(-c2ccccc2)oc2c1C(=O)c1ncccc1C2=O", "note": "[Compound 41, Ethyl 4,9-dioxo-2-phenyl-4,9-dihydrofuro[2,3-g]quinoline-3-carboxylate]", "IC50": "28 ± 6.4"},
      {"smiles": "CCOC(=O)c1c(-c2ccccc2)oc2c1C(=O)c1cccnc1C2=O", "note": "[Compound 42, Ethyl 4,9-dioxo-2-phenyl-4,9-dihydrofuro[3,2-g]quinoline-3-carboxylate]", "IC50": "47 ± 24"},
      {"smiles": "CCOC(=O)c1c(CBr)oc2c1C(=O)c1ncccc1C2=O", "note": "[Compound 43, Ethyl 2-(bromomethyl)-4,9-dioxo-4,9-dihydrofuro[2,3-g]quinoline-3-carboxylate]", "IC50": "21 ± 5.5"},
      {"smiles": "CCOC(=O)c1c(C(Br)Br)oc2c1C(=O)c1ncccc1C2=O", "note": "[Compound 44, Ethyl 2-(dibromomethyl)-4,9-dioxo-4,9-dihydrofuro[2,3-g]quinoline-3-carboxylate]", "IC50": "27 ± 2.5"},
      {"smiles": "CCOC(=O)c1c(CN2CCN(C(C)=O)CC2)oc2c1C(=O)c1ncccc1C2=O", "note": "[Compound 45, Ethyl 2-((4-acetylpiperazin-1-yl)methyl)-4,9-dioxo-4,9-dihydrofuro[2,3-g]qui noline-3-carboxylate]", "IC50": "31 ± 4.2"},
      {"smiles": "CCOC(=O)c1c(CN2CCOCC2)oc2c1C(=O)c1ncccc1C2=O", "note": "[Compound 46, Ethyl 2-(morpholinomethyl)-4,9-dioxo-4,9-dihydrofuro[2,3-g]quinoline-3-ca rboxylate]", "IC50": "22 ± 6.4"},
      {"smiles": "CCOC(=O)c1c(CN2CCSCC2)oc2c1C(=O)c1ncccc1C2=O", "note": "[Compound 47, Ethyl 4,9-dioxo-2-(thiomorpholinomethyl)-4,9-dihydrofuro[2,3-g]quinoline3-carboxylate]", "IC50": "31 ± 6.4"},
      {"smiles": "CCOC(=O)c1c(C=O)oc2c1C(=O)c1ncccc1C2=O", "note": "[Compound 49, Ethyl-2-formyl-4,9-dioxo-4,9-dihydrofuro[2,3-g]quinoline-3-carboxylate]", "IC50": "5.2 ± 4.1"}
    ]}
  ]
}
